The values that follow come from article PMC3064480 (Molecular bioSystems, 2010).

As usually defined, the IC50 is the midpoint of a concentration-inhibition curve. The low end stands for greater potency in that assay, the high end for weaker potency in that assay.

“Also recorded” adds a separate entry of the source. Ends that are not written are not given here.

Assay [1] has as its target T1, TβRII-ED (residues 1-137) (Homo sapiens, UniProt P37173). Put plainly: SPR, TβRII-ED. Type of assay: binding. The gist of the method: (§1)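 CM5 chip with HBS (pH 7.4) running buffer. TβRI-ED (residues 7-91), TβRII-ED (1-137) and endoglin-ED (26-586) were amine-coupled (EDC/NHS) from 20 μg/mL in 10 mM NaOAc pH 5.0 to about 3600, 1900 and 7300 RU, then blocked with ethanolamine. The protein-free reference signal was subtracted. Surfaces were regenerated with 100 mM HCl for 30 s.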
A general note: Surface plasmon resonance follows binding to a sensor surface in real time, without labels.

Assay [2] deals with TβRI-ED. As to conditions: TGF-β alone; cited from earlier work.
In a further assay the test system is ActRII-ED. Put plainly: SPR, ActRII-ED. The format is binding, human. As to conditions: verification of immobilized receptor activity. The gist of the method: (§2)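 In a separate run, recombinant human β-glycan-ED (residues 21-781), BMPR-IA-ED (Gln24-Arg152, Fc chimera) and ActRII-ED (Ser25-Pro134, Fc chimera) were amine-coupled on a CM5 chip to about 1600, 3300 and 4300 RU. Serial dilutions of peptide-bearing dendrimer in HBS, within 2.9 nM–6 μM, were injected for 5 min with 5 min dissociation at 10 μL/min. Reference subtraction and HCl regeneration were used.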

A further assay concerns BMPR-IA-ED. Put plainly: SPR, BMPR-IA-ED. Type of assay: binding, human. The conditions noted are these: verification of immobilized receptor activity. The gist of the method: as §2
The target of assay [3] is T2, TβRI-ED (Homo sapiens, UniProt P36897).
T2 sequence (P36897 25-125): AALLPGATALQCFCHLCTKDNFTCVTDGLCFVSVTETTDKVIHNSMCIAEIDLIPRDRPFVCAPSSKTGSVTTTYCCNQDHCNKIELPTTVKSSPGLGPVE
The experiment in a line: competition ELISA. The format is binding. The gist of the method: (§3)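 Equimolar TβRI-ED (residues 1-101, 1.0 μg) or TβRII-ED (1-137, 1.5 μg), E. coli-expressed and refolded, was coated at 4 °C for 12 h. For Kd, M13 phage clones at various concentrations were bound for 1 h at room temperature in 2% BSA/PBS/0.5% Tween 20, with BSA wells as control. For IC50, fixed phage near its apparent Kd was mixed with varying peptide. Read-out was anti-M13-HRP, then ABTS/H2O2 for 30 min and A405; mean ± SD.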
In general terms: An ELISA detects its analyte on a solid surface through an enzyme-linked reagent.

The target of assay [4] is T1, TβRII-ED (residues 1-137). The experiment in a line: competition ELISA. Type of assay: binding. In short, it runs like this: as §3
The next assay deals with TβRII. As to conditions: read-out: Kd (binding to two copies of TβRII); approximate (~) range; cited from earlier work.
Assay [5] deals with artificially dimerized TβRII-ED. The conditions noted are these: previous SPR studies; cited from earlier work.
For another assay, the target named is T3, TβRI-ED (residues 7-91) (Homo sapiens, UniProt P36897).
T3 sequence (P36897 31-115): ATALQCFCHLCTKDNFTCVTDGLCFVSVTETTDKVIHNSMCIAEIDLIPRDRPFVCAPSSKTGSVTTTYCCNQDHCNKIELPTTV
The experiment in a line: SPR, TβRI-ED. The format is binding. The conditions noted are these: TGF-β1 41 pM to 30 nM. In short, it runs like this:
as §1

The next assay has as its target monomeric TβRII-ED. As to conditions: previous SPR studies; cited from earlier work.
The test system of assay [6] is TGF-β responsive SBE(CAGA)12-luciferase reporter, Mv1Lu cells. The experiment in a line: Reporter gene assay, SBE. As to conditions: 10 μM SB-431542; 10 pM TGF-β1. Type of assay: cell-based, mink. In short, it runs like this:
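Mv1Lu cells stably carrying the SBE(CAGA)12-Luc reporter were grown in DMEM with 10% FBS. About 4000 cells were plated and left to attach overnight. Medium was changed to DMEM with 0.2% FBS 4 h before treatment. Cells received TGF-β1, TGF-β1 with serial dilutions of test peptide, or peptide alone, with untreated cells as control, in triplicate. After 18-24 h, Bright-Glo luminescence was normalised to cell number by CellTiter-Glo.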

The molecule “TGF-β: transforming growth factor β, generic wording; TGF-β1 in the authors' own experiments” displayed a saturating concentration in [1] (binding to TβRII-ED, SPR) of 10 nM. Further, the “affinity for TβRI-ED” value in the assay with TβRI-ED [2] is listed as “weak affinity”.
Take “BMP-4: known ligand of BMPR-IA and ActRII”: the “binding of BMP-4” value with ActRII-ED and in the assay with BMPR-IA-ED was “ability to bind BMP-4” throughout.
With LTGKNFPMFHRN [Pep1], the figures for the IC50 (at TβRI-ED [3]; in [4]) were 110 µM and 156 µM, respectively. The Kd (at TβRI-ED [3]; in assay [4]) was roughly 10 µM throughout.
At TβRI-ED [3], MHRMPSFLPTTL [Pep2] came in with an IC50 of 256 µM and a Kd of roughly 10 µM. In assay [4], the IC50 is 274 µM and the Kd is roughly 10 µM.
Consider “TGF-β1: Recombinant human TGF-β1, disulfide-linked homodimer growth factor”, for which the Kd is 0.005 to 0.03 nM at TβRII; roughly 1.4 nM in [1] (read-out: apparent Kd, TGF-β1 41 pM to 30 nM, dose dependent SPR responses, surface a mixture of monomeric and dimeric receptor); roughly 5 pM in [5]; roughly 100 nM on monomeric TβRII-ED. Moreover, the “binding to TβRI-ED surface” value with TβRI-ED (residues 7-91) was “did not bind detectably; also recorded: no observable affinity”.
As for `NC(=O)c1ccc(-c2nc(-c3ccc4c(c3)OCO4)c(-c3ccccn3)[nH]2)cc1` [SB-431542], the “inhibition of TGF-β-induced luciferase gene expression” value in [6] is reported as “completely blocked; also recorded: inhibited TGF-β regulated luciferase gene expression”.
For the molecule TGF-β3: TGF-β isoform 3, the Kd on TβRII is 0.005 to 0.03 nM.
